Measurements reported in ChEMBL document CHEMBL1667806, “Synthesis and evaluation of anti-tubercular activity of new dithiocarbamate sugar derivatives” (2011).
Converted amounts (≈) assume the structure as drawn.

Tests used:
[1] = system: Mycobacterium tuberculosis; assay: Antimycobacterial activity against Mycobacterium tuberculosis H37Rv; assay type: functional
[2] = microbe, parasite or virus in culture; assay type: functional, Mycobacterium avium subsp. hominissuis; details: Mycobacterium avium, 104
[3] = system: Staphylococcus aureus; assay: Antimicrobial activity against Staphylococcus aureus; assay type: functional
[4] = microbe, parasite or virus in culture; assay type: functional, Mycobacterium bovis BCG str. Tokyo 172; details: Mycobacterium tuberculosis variant bovis BCG
[5] = system: Mycobacterium avium; assay: microbe, parasite or virus in culture; assay type: functional, Mycobacterium avium subsp. avium ATCC 25291; details: ATCC 2529
[6] = system: Mycolicibacterium smegmatis; assay: microbe, parasite or virus in culture; assay type: functional; details: JATA 64.01
[7] = system: Staphylococcus aureus; assay: microbe, parasite or virus in culture; assay type: functional; details: 873
[8] = system: Escherichia coli; assay: Antimicrobial activity against Escherichia coli DH5alpha; assay type: functional; details: DH5[alpha]
[9] = system: Escherichia coli; assay: Antimicrobial activity against drug-sensitive Escherichia coli JM109; assay type: functional
[10] = system: Enterococcus faecalis; assay: Antimicrobial activity against AGs-resistant Enterococcus faecalis ATCC 19434; assay type: functional
[11] = system: Staphylococcus aureus; assay: Antimicrobial activity against methicillin-resistant Staphylococcus aureus MF490; assay type: functional
[12] = system: Staphylococcus aureus; assay: Antimicrobial activity against drug-sensitive Staphylococcus aureus RN4220; assay type: functional
[13] = system: Pseudomonas aeruginosa; assay: Antibacterial activity against drug-sensitive Pseudomonas aeruginosa PAO1; assay type: functional
[14] = system: Staphylococcus aureus; assay: Antimicrobial activity against drug-sensitive Staphylococcus aureus 209PJC-1; assay type: functional
[15] = system: Klebsiella pneumoniae; assay: Antibacterial activity against […] Klebsiella pneumoniae ATCC BAA-1705; assay type: functional
[16] = system: Enterococcus faecalis; assay: Antimicrobial activity against AGs-resistant Enterococcus faecalis ATCC 19433; assay type: functional
[17] = system: Mycobacterium tuberculosis; assay: Antimycobacterial activity against drug-sensitive Mycobacterium tuberculosis isolate 4; assay type: functional
In short: (§1)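 MIC by broth dilution in Middlebrook 7H9 broth supplemented with albumin, dextrose and catalase.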

[18] = system: Mycobacterium tuberculosis; assay: Antimycobacterial activity against drug-sensitive Mycobacterium tuberculosis isolate 11; assay type: functional; in short: as §1
[19] = system: Mycobacterium tuberculosis; assay: Antimycobacterial activity against drug-sensitive Mycobacterium tuberculosis isolate 9; assay type: functional; in short: as §1
[20] = system: Mycobacterium tuberculosis; assay: Antimycobacterial activity against drug-sensitive Mycobacterium tuberculosis isolate 18; assay type: functional; in short: as §1
[21] = system: Mycobacterium tuberculosis; assay: Antimycobacterial activity against drug-sensitive Mycobacterium tuberculosis isolate 19; assay type: functional; in short: as §1
[22] = system: Mycobacterium tuberculosis; assay: Antimycobacterial activity against drug-sensitive Mycobacterium tuberculosis isolate 15; assay type: functional; in short: as §1
[23] = system: Mycobacterium tuberculosis; assay: Antimycobacterial activity against drug-sensitive Mycobacterium tuberculosis isolate 6; assay type: functional; in short: as §1
[24] = system: Mycobacterium tuberculosis; assay: Antimycobacterial activity against drug-sensitive Mycobacterium tuberculosis isolate 1; assay type: functional
[25] = system: Mycobacterium tuberculosis; assay: Antimycobacterial activity against drug-sensitive Mycobacterium tuberculosis isolate 14; assay type: functional; in short: as §1
[26] = system: Mycobacterium tuberculosis; assay: Antimycobacterial activity against drug-sensitive Mycobacterium tuberculosis isolate 10; assay type: functional; in short: as §1
[27] = system: Mycobacterium tuberculosis; assay: Antimycobacterial activity against drug-sensitive Mycobacterium tuberculosis isolate 17; assay type: functional; in short: as §1
[28] = system: Mycobacterium tuberculosis; assay: Antimycobacterial activity against drug-sensitive Mycobacterium tuberculosis isolate 8; assay type: functional; in short: as §1
[29] = system: Mycobacterium tuberculosis; assay: Antimycobacterial activity against drug-sensitive Mycobacterium tuberculosis isolate 5; assay type: functional; in short: as §1
[30] = system: Mycobacterium tuberculosis; assay: Antimycobacterial activity against drug-sensitive Mycobacterium tuberculosis isolate 13; assay type: functional; in short: as §1
[31] = system: Mycobacterium tuberculosis; assay: Antimycobacterial activity against drug-sensitive Mycobacterium tuberculosis isolate 3; assay type: functional; in short: as §1
[32] = system: Mycobacterium tuberculosis; assay: Antimycobacterial activity against drug-sensitive Mycobacterium tuberculosis isolate 7; assay type: functional; in short: as §1
[33] = system: Mycobacterium tuberculosis; assay: Antimycobacterial activity against drug-sensitive Mycobacterium tuberculosis isolate 16; assay type: functional; in short: as §1
[34] = system: Mycobacterium tuberculosis; assay: Antimycobacterial activity against drug-sensitive Mycobacterium tuberculosis isolate 20; assay type: functional; in short: as §1
[35] = system: Mycobacterium tuberculosis; assay: Antimycobacterial activity against drug-sensitive Mycobacterium tuberculosis isolate 12; assay type: functional; in short: as §1
[36] = system: Mycobacterium tuberculosis; assay: Antimycobacterial activity against drug-sensitive Mycobacterium tuberculosis isolate 2; assay type: functional; in short: as §1

With `CN(C)C(=S)S[C@@H]1O[C@H](CO)[C@@H](O)[C@H](O)[C@H]1NC(=O)c1ccccc1` the MIC [1] was 100 µg/mL (≈ 259 µM).
With `O=C(O)c1cn(C2CC2)c2cc(N3CCNCC3)c(F)cc2c1=O` [CIPROFLOXACIN] the MIC [1] was 0.39 µg/mL (≈ 1.18 µM), the MIC [2] was 0.39 µg/mL (≈ 1.18 µM) and the MIC [3] was 0.2 µg/mL (≈ 0.604 µM). The MIC [4] was 0.1 µg/mL (≈ 0.302 µM) and the MIC [5] was 1.56 µg/mL (≈ 4.71 µM).
`S=C([S-])N(c1c[nH]cn1)c1c[nH]cn1.[Na+]` gave an MIC [1] of 6.25 µg/mL, an MIC [4] of 12.5 µg/mL and an MIC [6] greater than 100 µg/mL.
`CC1(C)S[C@@H]2[C@H](NC(=O)[C@H](N)c3ccccc3)C(=O)N2[C@H]1C(=O)O` [AMPICILLIN] gave an MIC [1] of 12.5 µg/mL (≈ 35.8 µM), an MIC [7] greater than 100 µg/mL and an MIC [3] of 50 µg/mL (≈ 143 µM). For the same compound, the MIC [8] was greater than 100 µg/mL and the MIC [4] was 12.5 µg/mL (≈ 35.8 µM).
In the case of `CN[C@@H]1[C@H](O[C@H]2[C@H](O[C@H]3[C@H](O)[C@@H](O)[C@H](N=C(N)N)[C@@H](O)[C@@H]3N=C(N)N)O[C@@H](C)[C@]2(O)C=O)O[C@@H](CO)[C@H](O)[C@H]1O` [STREPTOMYCIN], the MIC [1] was 0.39 µg/mL (≈ 0.671 µM), the MIC [7] was greater than 100 µg/mL and the MIC [2] was 1.56 µg/mL (≈ 2.68 µM). For the same compound, the MIC [3] was 50 µg/mL (≈ 86 µM), the MIC [8] was 50 µg/mL (≈ 86 µM) and the MIC [4] was 0.2 µg/mL (≈ 0.344 µM). The MIC [5] was 3.13 µg/mL (≈ 5.38 µM).
With `CO[C@H]1/C=C/O[C@@]2(C)Oc3c(C)c(O)c4c(O)c(c(/C=N/N5CCN(C)CC5)c(O)c4c3C2=O)NC(=O)/C(C)=C\C=C\[C@H](C)[C@H](O)[C@@H](C)[C@@H](O)[C@@H](C)[C@H](OC(C)=O)[C@@H]1C` [RIFAMPIN] the MIC [1] was 0.004 µg/mL (≈ 0.00486 µM), the MIC [7] was 0.004 µg/mL (≈ 0.00486 µM) and the MIC [2] was 0.25 µg/mL (≈ 0.304 µM). For the same compound, the MIC [3] was 0.002 µg/mL (≈ 0.00243 µM), the MIC [8] was 50 µg/mL (≈ 60.8 µM) and the MIC [4] was 0.004 µg/mL (≈ 0.00486 µM). The MIC [5] was less than 0.05 µg/mL.
Compound `CN(C)C(=S)[S-].[Na+]` [SODIUM DIMETHYLCARBAMODITHIOATE] has an MIC [1] of 1.56 µg/mL, an MIC [7] greater than 100 µg/mL and an MIC [2] greater than 100 µg/mL. It also gave an MIC [3] greater than 100 µg/mL, an MIC [8] greater than 100 µg/mL and an MIC [4] of 1.56 µg/mL. The MIC [6] was greater than 100 µg/mL and the MIC [5] was greater than 100 µg/mL.
For `NC[C@H]1O[C@H](O[C@H]2[C@H](O)[C@@H](O[C@H]3O[C@H](CO)[C@@H](O)[C@H](N)[C@H]3O)[C@H](N)C[C@@H]2N)[C@H](O)[C@@H](O)[C@@H]1O` [KANAMYCIN], the MIC [1] was 1.56 µg/mL (≈ 3.22 µM), the MIC [7] was greater than 100 µg/mL and the MIC [2] was 3.13 µg/mL (≈ 6.46 µM). The MIC [3] was 12.5 µg/mL (≈ 25.8 µM), the MIC [8] was 12.5 µg/mL (≈ 25.8 µM) and the MIC [4] was 0.3 µg/mL (≈ 0.619 µM). The MIC [5] was 3.13 µg/mL (≈ 6.46 µM).
`NCC[C@H](O)C(=O)N[C@@H]1C[C@H](N)[C@@H](O[C@H]2O[C@H](CN)[C@@H](O)[C@H](O)[C@H]2O)[C@H](O)[C@H]1O[C@H]1O[C@H](CO)[C@@H](O)[C@H](N)[C@H]1O` [AMIKACIN] showed an MIC [9] of 0.5 µg/mL (≈ 0.854 µM), an MIC [10] of 32 µg/mL (≈ 54.6 µM) and an MIC [11] greater than 128 µg/mL. For the same compound, the MIC [12] was 4 µg/mL (≈ 6.83 µM), the MIC [13] was 2 µg/mL (≈ 3.42 µM) and the MIC [14] was 0.5 µg/mL (≈ 0.854 µM). The MIC [15] was 32 µg/mL (≈ 54.6 µM) and the MIC [16] was greater than 128 µg/mL.
`CC1(C)S[C@@H]2[C@H](NC(=O)Cc3ccccc3)C(=O)N2[C@H]1C(=O)O` [PENICILLIN G] showed an MIC [1] of 500 µg/mL (≈ 1500 µM), an MIC [7] greater than 500 µg/mL and an MIC [3] of 31.3 µg/mL (≈ 93.6 µM). The MIC [8] was 25 µg/mL (≈ 74.8 µM) and the MIC [4] was 500 µg/mL (≈ 1500 µM).
With `CC(=O)N[C@@H]1[C@@H](O)[C@H](O)[C@@H](CO)O[C@H]1SC(=S)N1CCCC1` the MIC [17] was 6.25 µg/mL (≈ 17.8 µM), the MIC [18] was 6.25 µg/mL (≈ 17.8 µM) and the MIC [9] was greater than 128 µg/mL. For the same compound, the MIC [10] was greater than 128 µg/mL, the MIC [19] was 6.25 µg/mL (≈ 17.8 µM) and the MIC [11] was greater than 128 µg/mL. The MIC [20] was 6.25 µg/mL (≈ 17.8 µM), the MIC [1] was 6.25 µg/mL (≈ 17.8 µM) and the MIC [21] was 6.25 µg/mL (≈ 17.8 µM). It also gave an MIC [22] of 6.25 µg/mL (≈ 17.8 µM), an MIC [7] greater than 100 µg/mL and an MIC [2] of 100 µg/mL (≈ 285 µM). For the same compound, the MIC [23] was 6.25 µg/mL (≈ 17.8 µM), the MIC [24] was 6.25 µg/mL (≈ 17.8 µM) and the MIC [3] was greater than 100 µg/mL. The MIC [12] was greater than 128 µg/mL, the MIC [25] was 6.25 µg/mL (≈ 17.8 µM) and the MIC [26] was 6.25 µg/mL (≈ 17.8 µM). The MIC [13] was greater than 128 µg/mL, the MIC [8] was greater than 100 µg/mL and the MIC [14] was greater than 128 µg/mL. For the same compound, the MIC [4] was 12.5 µg/mL (≈ 35.7 µM), the MIC [27] was 6.25 µg/mL (≈ 17.8 µM) and the MIC [15] was greater than 128 µg/mL. It also gave an MIC [28] of 12.5 µg/mL (≈ 35.7 µM), an MIC [29] of 6.25 µg/mL (≈ 17.8 µM) and an MIC [30] of 12.5 µg/mL (≈ 35.7 µM). For the same compound, the MIC [31] was 6.25 µg/mL (≈ 17.8 µM), the MIC [16] was greater than 128 µg/mL and the MIC [32] was 12.5 µg/mL (≈ 35.7 µM). It also gave an MIC [5] of 50 µg/mL (≈ 143 µM), an MIC [33] of 6.25 µg/mL (≈ 17.8 µM) and an MIC [34] of 12.5 µg/mL (≈ 35.7 µM). It also gave an MIC [35] of 6.25 µg/mL (≈ 17.8 µM) and an MIC [36] of 6.25 µg/mL (≈ 17.8 µM).
